System: MS2 coat protein
Test: apparent Kd, MS2 coat protein; higher = weaker binding; RNA-MaP array; FMN 200 µM where present
How it was run: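 The apparent Kd is the median of filtered binding-curve fits, one per cluster, to green signal normalised to red-channel RNA signal and control-cluster median Fmax. The clusters were on Illumina sequencing chips, and stalled E. coli RNA polymerase had transcribed the designs on them. Titration used SNAP-549-labelled MS2 coat protein from 0.7 or 1.5 nM, doubling to 3 µM, without and then with constant ligand, in 100 mM Tris-HCl pH 7.5, 80 mM KCl, 4 mM MgCl2, BSA, DTT, yeast tRNA and Tween-20.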

[1] = designed as: ON switch for flavin mononucleotide, no ligand
[2] = ligand present: flavin mononucleotide, designed as: ON switch for flavin mononucleotide
[3] = designed as: OFF switch for flavin mononucleotide, no ligand
[4] = ligand present: flavin mononucleotide, designed as: OFF switch for flavin mononucleotide

| Sequence | apparent Kd [1] | apparent Kd [2] | apparent Kd [3] | apparent Kd [4] |
| --- | --- | --- | --- | --- |
| ACAUGAGGAUCACCCAUGUCUGCAUAGGAUAUUGAGGAUUAGGCAUAUUAUUAUGGAUUUGCCCACAAGAAGGAUGAAAUUGUU | 20.1 nM | 13.4 nM | – | – |
| AAAACGUGAGGAUAUGCACCAACCAAGGUUUUUCGGGUACGACAUGAGGAUCACCCAUGUAGAAGGCACGCAAA | – | – | 26.4 nM | 32 nM |
| GGGUACAUCGAAGGAUAUCAUGUAAAUACAUGAGGAUCACCCAUGUCGAUGGAGACAUCGGAGAUUGAGAAGGCCGAUGUACCG | 338 nM | 28.1 nM | – | – |
| CUUGUACUCGGAGGAUAUCGAUAUCAAACAUGAGGAUCACCCAUGUUGAGGAUCACACAUGUAAAUGAGAAGGCUGACGUUGCU | 22.9 nM | 26.3 nM | – | – |
| UUGUUCUGAGGAUAUACAUGAGGAUCACCCAUGUGUUUCUGCUUGGUGACUAGCGAAUGUAGAAGGCUGUUCUC | – | – | 33.6 nM | 35.6 nM |
| UUUAGUUGCGGGCAGGAUAUGUAUUAAAAUACAUGAGGAUCACCCAUGUGUGGGUAUAACACCCAACAGAAGGGCCAAUCGCGAC | 132 nM | 18.3 nM | – | – |
| AGAAAAGCAGGAUAUAUCCGGGAUAACAUGAGGAUCACCCAUGUGACCGCUUGAUAUCCUAUAGAAGGGCUUAAGA | – | – | 24.4 nM | 51.2 nM |
| UCAUACGUUGAGGAUAUGUCAGUUAGAAUAUUUACAGAAGGCGAUACAUGAGGAUCACCCAUGUUUAUGGGCAU | – | – | 188 nM | 207 nM |
| GAGUGACAUGAGGAUCACCCAUGUGAGGAUAUCGGACGGACCAAAUUAACAAUAAUUGCGAGAAGGCACAUCGG | – | – | 60.2 nM | 92.3 nM |
| GCCAUCGCAUGAGGAUAUGCUCCCGUUUCGGGAGCAGAAGGCAUGUCAUAUGACAUGAGGAUCACCCAUGUAGCUAAGAUGGCA | 576 nM | 17.5 nM | – | – |
| CGUAUAUGGGAGAAGGCAUGUCCCAAAGGGCCAUGAGGAUAUCCUAAGUGUACGCUUUGCGACAUGAGGAUCACCCAUGUAGCA | 7.07 nM | 5.75 nM | – | – |
| AAGAAGGACGCAGGAUAUCCAGGACCUCCCGCAGGAGAAGGGCGAGACAUGAGGAUCACCCAUACAUGAGGAUCACCCAUGUAA | – | – | 20.4 nM | 22.3 nM |
| AUUUGAAAGUCAGGAUAUGGUAGAUUAUUCUUAUCAGAAGGGAUUAUUAUACUCAAGUACAUGAGGAUCACCCAUGUUAAAUCA | 22.6 nM | 13 nM | – | – |
| GCGUAUUUAAUAUAUAUAAAACUGUCAGAAGGUGAUAAGACGACAUGAGGAUCACCCAUGUAAUUCAAGGAUAUGAUAAUGCGC | 37.3 nM | 20.3 nM | – | – |
| GCUGCAUGCAGAGGAUAUGACACAUGAGGAUCACCCAUGUAAUAAAUGAGAUUUUCGAAUGUAUCUCAGAAGGCUGCAUGCAGC | – | – | 16.6 nM | 89.4 nM |
| UCGGCCGCCGUGAGGAUAUGCCCGCGCGCCCGCGGGCAGAAGGCACAUGAGGAUCACCCAUGUCCCGCGGCAUU | – | – | 16.2 nM | 35.1 nM |
| AUAUUGUGAGGAUAUGAACUUUGUAUCGAAAGAUACUAAGUUCAGAAGGCACAUGAGGAUCACCCAUGUUUCUC | – | – | 82.2 nM | 1130 nM |
| AAAUAACCUAGCAAAAUUUCCUCACAUGAGGAUCACCCAUGUAGAAGGUUAACCUAAUAUAGGAUAAAGGAUAUACGUGCUAGG | – | – | 7.58 nM | 19.9 nM |
| AAAUAAAUUAGCAUGAUAUCUUCACAUGAGGAUCACCCAUGUCAGGAUAUUUGUCCUAAAAGGACAGAGAAGGGACAUGCUAUA | – | – | 5.78 nM | 7.76 nM |
| CAGAAACAUGAGGAUCACCCAUGUGAGGAUAUGCGUACGUUGUCCGUAGGCGACGUGCGCAGAAGGCACAAAGG | – | – | 132 nM | 256 nM |
| GGACGUCACAUGAACAUGAGGAUCACCCAUGUAAAUUCUCAUGAGGAUAUGGAUCCUAAUUGGAUCCAGAAGGCGUGGACGUCC | 1030 nM | 415 nM | – | – |
| UAAUGAGAGCAGGAUAUCUUAUAAAUGUAUGAAAGAGAAGGGCUCACAUGAGGAUCACCCAUGUGGUCCUAGAU | – | – | 34 nM | 163 nM |
| UAGUAUAAGGGCAUUAAACAUGAGGAUCACCCAUGUACGAUAGAGGAUAUGCAUUUCAGUUUAGAGUAGAAGGUUAGAGAAUUU | – | – | 42.1 nM | 42.9 nM |
| AUAUCUUACCAAGGAUAUUUAAGAUUUGUGUAGACAUGAGGAUCACCCAUGUGGCGUUAGUCACGGGAGAAGGUGGUUUGAUAU | 140 nM | 648 nM | – | – |
| GUCAGCUCGUGAGGAUAUACAACACUGAUUCGGCAGUGUAUUAAGAUCACAUGAGGAUCACCCAUGUAGAAGGCACGAGCUGAU | – | – | 17.2 nM | 275 nM |
| ACAAUAAAGGGUCUGGUUCCAUACAUGAGGAUCACCCAUGUCAAGGAUAUAACGGACGGGCGCCGUUAGAAGGUGACGACUGCG | – | – | 132 nM | 401 nM |
| UGGAUCAUCGGAGGAUAUCAUGUAAAUACAUGAGGAUCACCCAUGUCGAUGGAGACAUCGGAGAUUGAGAAGGCCGAUGAUCCU | 437 nM | 25.7 nM | – | – |
| CCUAGACAUGAGGAUCACCCAUGUGAGGAUAUGAUGCGAUCGUCGAAAGACGAUAGCAUCAGAAGGCACAUAUG | – | – | 34.4 nM | 109 nM |

| Sequence | apparent Kd [1] | apparent Kd [2] | apparent Kd [3] | apparent Kd [4] |
| --- | --- | --- | --- | --- |
| AAUUGGAUGCAGAAGGCAUGGACGACUCGUCACAUUAACAUGAGGAUCACCCAUGUGAAAACACAUGAGGAUAUGCAUCCUAAA | 17.5 nM | 6.41 nM | – | – |
| CGAUGUUAUGUCAGGAUAUGCGUUGCGAAAGCGAUGCAGAAGGGACAUGAGGAUCACCCAUGUCCUAACCAUCG | – | – | 12.3 nM | 22.6 nM |
| UGGUUGUGAGGAUAUACGUUUUUUAACUCUUGUUUUAUACUGUAGAAGGCACAUGAGGAUCACCCAUGUUACGU | – | – | 22.4 nM | 26 nM |
| UAUAUAUAAUAUAUUAACAUGAGGAUCACCCAUGUCGCUAGACAGGAUAUAUUUAAUAUUAUAAAGUAGAAGGGUCAUAUAAUU | 50.5 nM | 64.8 nM | – | – |
| UUGGACGUCGUAGGAUAUGUAGGAUAUUCCUACAUGAGGAUCACCCAUGUUGACAUGGAAGAGGGACAGAAGGACGAUGUCCAU | 606 nM | 30.5 nM | – | – |
| GGGUAGUGAGGAUAUCGUUGUUAGGAGGAGUAGGUAGGAGGCGAGAAGGCACAUGAGGAUCACCCAUGUAUGGA | – | – | 36.2 nM | 33.3 nM |
| UUUUCGGCAGGAUAUACAUGAGGAUCACCCAUGUAAAUUUUUCGUUUAACUUGAAUGUGUAGAAGGGCCAUUUU | – | – | 23.3 nM | 23.6 nM |
| UUUAUAAAGAUAGGAUAUUGUAUAAUAAUUUAAUAAGAAGGAUCACACAUGAGGAUCACCCAUGUAUGAGGAUCACCCAUGUAU | – | – | 19.7 nM | 20.3 nM |
| GGAGAGGACAGAGGAUAUACGUGCUAGAGAUACUAGCAAAAUUUCCUCACAUGAGGAUCACCCAUGUAGAAGGCUGUCCUAUCG | – | – | 16.6 nM | 309 nM |
| AGAUACUACGAGAAGGACAUGAGGAUCACCCAUGUAACCAGUAUCUGGAAUGUAGGAUAUCGUAGUAUCAGGAUCGUGAGAUCA | – | – | 9.91 nM | 32.9 nM |
| CCCACGUGUGCAGGAUAUCCCACGAGCGCAACAUGAGGAUCACCCAUGUACCUGAGUCUCGGAACGGAGAAGGGUACAUGUUAU | 432 nM | 101 nM | – | – |
| AUAUAUAUCCAGAAGGUGCCAGCGAGAGCUGCACAUGAGGAUCACCCAUGUUGUCGGUGACGACGCAAGGAUAUGGAUAUAUAU | 28.2 nM | 7.43 nM | – | – |
| UUUAAUCGAAACAUGAGGAUCACCCAUGUGUUGUAAUUAACAUAGGAUAUUUGUAUACUUUUAUAAAAGAAGGAUGAUAAUACU | 17.8 nM | 13 nM | – | – |
| CAGUACUGAGGAUAUACAUGAGGAUCACCCAUGUGCCUCAGGUAGGAUACUACCAUUAGUAGAAGGCAGUACUG | – | – | 197 nM | 37.7 nM |
| CAGGUAGCUACAGGAUAUACACGUCUGGAUAAACCAGACGAAUAACCCACAUGAGGAUCACCCAUGUAGAAGGGUAGCUGCCUG | – | – | 15.4 nM | 21.3 nM |
| CAUGUCCUCACAGGAUAUGCUGGACUUUGUCCAGCAGAAGGGUGAACAUGAGGAUCACCCAUGUAAAGGACAUGUAUAUUUAAU | 1080 nM | 84.3 nM | – | – |
| AUAAAACAUGAGGAUCACCCAUGUCAACAAAGUCGAGGAUAUGGGCAAAUAAAAUAAGAACCAGAAGGCGUAUAAU | – | 94.3 nM | – | – |
| AAUAACAGAGGAUAUACUAUUUUAUGUGUUUAUUGUUUUAAACAUGAGGAUCACCCAUGUAGAAGGCUGAUUGA | – | – | 77.3 nM | 114 nM |
| GAGUGGAGGUAAGGAUAUAUAAUGAUAAUCACAGUAGAAGGUACUAACAUGAGGAUCACCCAUGUAGGACUAUACCAGAGAGGG | 16.9 nM | 15.3 nM | – | – |
| UUGGACGUGGUAGGAUAUGUAGGAUAUUCCUACAUGAGGAUCACCCAUGUUGACAUGGAAGAAGGACAGAAGGACGAUGUCCAU | 112 nM | 35 nM | – | – |
| GUAGCAUACCGAGGAUAUUCAACGACAAAGUCGACAUGAGGAUCACCCAUGUGGCGAAAGCCUUGGGAGAAGGCGGAAUGCUAC | 16.5 nM | 11.1 nM | – | – |
| CUGUACAUAGGAUAUAGUUGCUUUUACAUGAGGAUCACCCAUGUCACUCCUCUCUCUCUUCUAGAAGGAUGUUUCU | – | – | 72.4 nM | 53.8 nM |
| AUUGUUAAGGUAGGAUAUAGUAAAAUGAUUUAGUUAGAAGGAUCUCACAUGAGGAUCACCCAUGUAAGAGGAUCACCCAUGUAU | – | – | 11.1 nM | 9.45 nM |
| CUGUUACAUGAGGAUCACCCAUGUAAGGAUAUCUGCCACUAGAGGGUCACUUUGGGAUGGAGAAGGUACACGGG | – | – | 34.6 nM | 68.6 nM |
| GUCAGCUCGUGAGGAUAUACAUGUGCUGGAUACAGCACUAAUUAAUUCACAUGAGGAUCACCCAUGUAGAAGGCACGAGCUGAU | – | – | 16.1 nM | 18.8 nM |
| CUGUGAUGGAUCCAGAAUUACAACAUGAGGAUCACCCAUGUGCAGGAUAUCGGGUUGAUAGGCGCCGAGAAGGGUAUGAUCACG | – | – | 164 nM | 140 nM |
| GUCGGAAACGACAAAAGUAGCAUAGGAGAAGGUCCAUUAAACAUGAGGAUCACCCAUGUAAUUGGGAAGGAUAUCCUAUGCUAC | 9.27 nM | 5.84 nM | – | – |

Reference: the EternaBench riboswitch data
